# Source: ChEMBL document CHEMBL1140927, “Discovery of N-(3-fluorophenyl)-1-[(4-([(3S)-3-methyl-1-piperazinyl]methyl)phenyl)acetyl]-4-piperidinamine (GSK962040), the first small molecule motilin receptor agonist clinical candidate” (J Med Chem, 2009)
# Legend:
# Motilin receptor [1] = molecular target: T1, Motilin receptor (Homo sapiens, UniProt O43193); experiment: Intrinsic activity at human recombinant motilin receptor expressed in CHO cells relative to motilin; format: cell-based
# Summary of the method: (§1)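 CHO-K1 cells stably transfected with human motilin receptor, grown in DMEM/HamF-12 with 10% FBS, 2 mM GlutaMAX, 1 mg/mL Geneticin; seeded 10 000 cells/well, 24 h. Loaded with Fluo 4 (2.5 µM) in Tyrodes with probenecid, 1 h at 37.5 °C. Compound top final 12 µM, 1-in-4 dilutions; fluorescence read over 1 min; max change over baseline, four-parameter logistic fit; intrinsic activity = curve maximum relative to motilin maximum.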
# Cytochrome P450 3A4 [2] = molecular target: T2, Cytochrome P450 3A4 (Homo sapiens, UniProt P08684); experiment: Inhibition of human CYP3A4 expressed in Escherichia coli using diethoxyfluorescein substrate by time dependent inhibition assay; format: ADME
# T2 sequence (P08684 whole entry): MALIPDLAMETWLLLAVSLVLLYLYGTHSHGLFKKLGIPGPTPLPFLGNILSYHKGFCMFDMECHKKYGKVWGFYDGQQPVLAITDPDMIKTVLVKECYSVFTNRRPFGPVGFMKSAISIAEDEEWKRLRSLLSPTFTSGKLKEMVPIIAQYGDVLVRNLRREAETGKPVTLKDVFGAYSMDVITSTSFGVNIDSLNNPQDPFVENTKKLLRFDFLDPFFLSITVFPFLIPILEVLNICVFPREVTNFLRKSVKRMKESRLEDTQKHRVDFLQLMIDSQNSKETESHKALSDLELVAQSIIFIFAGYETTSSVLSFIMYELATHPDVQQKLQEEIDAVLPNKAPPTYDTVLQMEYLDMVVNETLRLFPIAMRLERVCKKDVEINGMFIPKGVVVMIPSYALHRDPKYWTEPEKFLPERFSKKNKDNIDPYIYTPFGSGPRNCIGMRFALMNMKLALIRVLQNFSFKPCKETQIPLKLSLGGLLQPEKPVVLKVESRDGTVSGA
# Cytochrome P450 3A4 [3] = molecular target: T2, Cytochrome P450 3A4; experiment: Inhibition of human CYP3A4 expressed in Escherichia coli using 7BQ substrate by time dependent inhibition assay; format: ADME
# Cytochrome P450 3A4 [4] = molecular target: T2, Cytochrome P450 3A4; experiment: Inhibition of human CYP3A4 expressed in Escherichia coli using diethoxyfluorescein substrate assessed as decrease in enzyme activity by time dependent inhibition assay; format: ADME; parameters: unit not given here
# Motilin receptor [5] = molecular target: T1, Motilin receptor; experiment: Agonist activity at human recombinant motilin receptor expressed in CHO cells assessed as increase in intracellular calcium by FLIPR assay; format: functional, cell-based; summary of the method: as §1
# Stomach [6] = experiment: Potentiation of electric field stimulated-rabbit gastric antrum contraction at 0.3 uM; format: functional, Oryctolagus cuniculus
# Summary of the method: (§2)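 Isolated native rabbit gastric antrum tissue. Cholinergic contractions are evoked by electrical field stimulation (EFS), and compound is added at the stated concentration. The read-out is % potentiation of EFS-evoked contractions, n = 4-8.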
# Stomach [7] = experiment: Potentiation of electric field stimulated-rabbit gastric antrum contraction at 0.1 uM; format: functional, Oryctolagus cuniculus; summary of the method: as §2
# [8] = Half life in rabbit gastric antrum native tissue at 0.3 uM; format: ADME, tissue-based, Oryctolagus cuniculus, Stomach
# [9] = Aqueous solubility of the compound; format: physicochemical; settings: aqueous medium
# Stomach [10] = experiment: Potentiation of electric field stimulated-rabbit gastric antrum contraction at 3 uM; format: functional, Oryctolagus cuniculus
# Summary of the method: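 Isolated rabbit gastric antrum; cholinergic contractions evoked by electrical field stimulation, compound response expressed as % potentiation of EFS-evoked contraction, n = 4-8.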
# Stomach [11] = experiment: Potentiation of electric field stimulated-rabbit gastric antrum contraction at 1 uM; format: functional, Oryctolagus cuniculus; summary of the method: as §2
# [12] = Cmax in Sprague-Dawley rat at 5 mg/kg, po; format: ADME, organism-based; parameters: dose 5 mg/kg, route oral; settings: in vivo
# Summary of the method: (§3)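 Male Sprague-Dawley rats (n = 3), HCl salt suspended in 1% w/v methylcellulose at 1 mg free base/mL, oral gavage 5 mL/kg for 5 mg free base/kg; serial blood up to 12 h (8 h in a second study); diluted blood analysed by LC/MS/MS, LLQ 5 ng/mL.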
# [13] = Tmax in Sprague-Dawley rat at 5 mg/kg, po; format: ADME, organism-based; parameters: dose 5 mg/kg, route oral; settings: in vivo; summary of the method: as §3
# Rattus norvegicus = experiment: AUC (0 to t) in Sprague-Dawley rat at 5 mg/kg, po; format: ADME, organism-based, Plasma; parameters: dose 5 mg/kg, route oral; settings: in vivo; summary of the method: as §3
# [14] = Half life in rabbit gastric antrum native tissue at 3 uM; format: ADME, tissue-based, Oryctolagus cuniculus, Stomach
# [15] = Oral bioavailability in Sprague-Dawley rat; format: ADME, organism-based; settings: in vivo
# Summary of the method: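 Male Sprague-Dawley rats (n = 3), two study days 2 days apart: 1 h IV infusion of 1 mg free base/kg in 0.9% saline (0.2 mg/mL, 5 mL/kg/h), then oral gavage 5 mg free base/kg in 1% methylcellulose; serial blood up to 12 h; LC/MS/MS, LLQ 5 ng/mL.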
# [16] = Oral bioavailability in Beagle dog; format: ADME, organism-based, Canis lupus familiaris; settings: in vivo
# Summary of the method: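 Three dogs, two study days 7 days apart: 1 h IV infusion of 2 mg free base/kg in 0.9% saline (0.4 mg/mL, 5 mL/kg/h), then same dogs oral gavage 5 mg free base/kg in 1% methylcellulose (1 mg/mL, 5 mL/kg); serial blood up to 30 h; LC/MS/MS, LLQ 5 ng/mL.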
# Cytochrome P450 1A2 = molecular target: T3, Cytochrome P450 1A2 (Homo sapiens, UniProt P05177); experiment: Inhibition of human CYP1A2; format: ADME
# T3 sequence (P05177 whole entry): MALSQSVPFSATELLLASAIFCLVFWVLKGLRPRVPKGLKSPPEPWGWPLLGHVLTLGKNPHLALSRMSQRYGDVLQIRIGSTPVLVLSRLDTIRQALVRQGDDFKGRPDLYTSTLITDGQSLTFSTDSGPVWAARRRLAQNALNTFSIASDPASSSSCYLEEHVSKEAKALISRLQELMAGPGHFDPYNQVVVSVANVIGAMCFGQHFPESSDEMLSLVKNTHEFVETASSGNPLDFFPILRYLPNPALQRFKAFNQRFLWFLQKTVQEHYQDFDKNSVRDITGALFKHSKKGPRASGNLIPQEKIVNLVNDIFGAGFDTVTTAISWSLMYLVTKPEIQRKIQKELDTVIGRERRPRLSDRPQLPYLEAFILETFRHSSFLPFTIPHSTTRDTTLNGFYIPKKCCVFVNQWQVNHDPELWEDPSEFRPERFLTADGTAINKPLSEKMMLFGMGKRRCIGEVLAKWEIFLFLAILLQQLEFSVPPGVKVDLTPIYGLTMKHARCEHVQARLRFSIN
# Cytochrome P450 2C9 = Cytochrome P450 2C9 (Homo sapiens, UniProt P11712); experiment: Inhibition of human CYP2C9; format: ADME
# Sequence of Cytochrome P450 2C9 (P11712 whole entry): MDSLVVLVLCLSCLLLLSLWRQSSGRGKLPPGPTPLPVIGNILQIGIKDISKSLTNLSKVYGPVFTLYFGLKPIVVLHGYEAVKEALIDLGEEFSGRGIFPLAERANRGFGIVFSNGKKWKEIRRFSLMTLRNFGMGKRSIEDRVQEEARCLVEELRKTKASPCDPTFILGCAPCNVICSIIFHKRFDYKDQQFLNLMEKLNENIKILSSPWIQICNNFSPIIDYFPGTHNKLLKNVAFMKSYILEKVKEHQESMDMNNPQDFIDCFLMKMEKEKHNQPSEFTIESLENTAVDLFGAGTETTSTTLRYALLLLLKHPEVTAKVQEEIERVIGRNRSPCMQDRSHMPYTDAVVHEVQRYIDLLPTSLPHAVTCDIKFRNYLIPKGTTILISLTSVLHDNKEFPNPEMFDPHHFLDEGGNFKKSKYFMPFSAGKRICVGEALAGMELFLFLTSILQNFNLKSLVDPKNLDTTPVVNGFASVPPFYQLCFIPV
# Cytochrome P450 2C19 = Cytochrome P450 2C19 (Homo sapiens, UniProt P33261); experiment: Inhibition of human CYP2C19; format: ADME
# Sequence of Cytochrome P450 2C19 (P33261 whole entry): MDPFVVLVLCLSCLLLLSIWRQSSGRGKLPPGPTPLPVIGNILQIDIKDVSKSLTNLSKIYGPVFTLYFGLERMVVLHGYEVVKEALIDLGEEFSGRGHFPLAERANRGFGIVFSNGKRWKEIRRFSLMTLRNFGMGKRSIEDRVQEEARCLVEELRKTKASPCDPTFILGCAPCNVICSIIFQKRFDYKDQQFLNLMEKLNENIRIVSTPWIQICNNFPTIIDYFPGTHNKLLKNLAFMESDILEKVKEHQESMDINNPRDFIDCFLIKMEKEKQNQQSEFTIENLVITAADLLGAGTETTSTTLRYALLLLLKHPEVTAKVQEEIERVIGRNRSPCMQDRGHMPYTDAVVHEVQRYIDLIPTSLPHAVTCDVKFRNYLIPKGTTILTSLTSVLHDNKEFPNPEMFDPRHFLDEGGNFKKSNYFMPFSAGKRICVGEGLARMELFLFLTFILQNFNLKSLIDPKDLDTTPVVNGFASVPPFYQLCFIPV
# Cytochrome P450 2D6 = Cytochrome P450 2D6 (Homo sapiens, UniProt P10635); experiment: Inhibition of human CYP2D6; format: ADME
# Sequence of Cytochrome P450 2D6 (P10635 whole entry): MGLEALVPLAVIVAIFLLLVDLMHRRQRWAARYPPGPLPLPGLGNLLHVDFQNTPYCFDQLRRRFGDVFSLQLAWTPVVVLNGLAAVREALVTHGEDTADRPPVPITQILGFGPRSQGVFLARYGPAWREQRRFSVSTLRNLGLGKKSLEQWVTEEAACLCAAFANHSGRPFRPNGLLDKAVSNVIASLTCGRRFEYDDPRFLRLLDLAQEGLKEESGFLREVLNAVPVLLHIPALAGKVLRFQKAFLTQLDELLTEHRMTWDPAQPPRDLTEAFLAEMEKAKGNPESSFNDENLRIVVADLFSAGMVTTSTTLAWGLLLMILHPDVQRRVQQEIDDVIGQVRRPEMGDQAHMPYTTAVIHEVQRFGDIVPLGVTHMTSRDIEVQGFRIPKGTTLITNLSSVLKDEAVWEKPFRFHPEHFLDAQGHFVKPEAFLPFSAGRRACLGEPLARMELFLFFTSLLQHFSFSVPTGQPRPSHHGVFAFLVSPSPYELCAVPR
# [17] = molecular target: Growth hormone secretagogue receptor type 1 (Homo sapiens, UniProt Q92847); experiment: Agonist activity at human Ghrelin receptor; format: functional
# Sequence of Growth hormone secretagogue receptor type 1 (Q92847 whole entry): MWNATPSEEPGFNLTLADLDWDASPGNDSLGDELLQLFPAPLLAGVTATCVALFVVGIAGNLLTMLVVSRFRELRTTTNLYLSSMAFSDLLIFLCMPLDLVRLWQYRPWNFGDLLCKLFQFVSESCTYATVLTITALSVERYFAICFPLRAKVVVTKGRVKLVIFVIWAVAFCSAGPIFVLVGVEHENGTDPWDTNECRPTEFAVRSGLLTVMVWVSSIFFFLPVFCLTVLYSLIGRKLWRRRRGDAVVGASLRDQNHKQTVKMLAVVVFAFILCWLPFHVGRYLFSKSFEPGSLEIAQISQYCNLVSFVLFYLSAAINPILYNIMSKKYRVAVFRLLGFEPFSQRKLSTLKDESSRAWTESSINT
# [18] = molecular target: Voltage-gated inwardly rectifying potassium channel KCNH2 (Homo sapiens, UniProt Q12809); experiment: Binding affinity to human ERG
# Sequence of Voltage-gated inwardly rectifying potassium channel KCNH2 (Q12809 whole entry): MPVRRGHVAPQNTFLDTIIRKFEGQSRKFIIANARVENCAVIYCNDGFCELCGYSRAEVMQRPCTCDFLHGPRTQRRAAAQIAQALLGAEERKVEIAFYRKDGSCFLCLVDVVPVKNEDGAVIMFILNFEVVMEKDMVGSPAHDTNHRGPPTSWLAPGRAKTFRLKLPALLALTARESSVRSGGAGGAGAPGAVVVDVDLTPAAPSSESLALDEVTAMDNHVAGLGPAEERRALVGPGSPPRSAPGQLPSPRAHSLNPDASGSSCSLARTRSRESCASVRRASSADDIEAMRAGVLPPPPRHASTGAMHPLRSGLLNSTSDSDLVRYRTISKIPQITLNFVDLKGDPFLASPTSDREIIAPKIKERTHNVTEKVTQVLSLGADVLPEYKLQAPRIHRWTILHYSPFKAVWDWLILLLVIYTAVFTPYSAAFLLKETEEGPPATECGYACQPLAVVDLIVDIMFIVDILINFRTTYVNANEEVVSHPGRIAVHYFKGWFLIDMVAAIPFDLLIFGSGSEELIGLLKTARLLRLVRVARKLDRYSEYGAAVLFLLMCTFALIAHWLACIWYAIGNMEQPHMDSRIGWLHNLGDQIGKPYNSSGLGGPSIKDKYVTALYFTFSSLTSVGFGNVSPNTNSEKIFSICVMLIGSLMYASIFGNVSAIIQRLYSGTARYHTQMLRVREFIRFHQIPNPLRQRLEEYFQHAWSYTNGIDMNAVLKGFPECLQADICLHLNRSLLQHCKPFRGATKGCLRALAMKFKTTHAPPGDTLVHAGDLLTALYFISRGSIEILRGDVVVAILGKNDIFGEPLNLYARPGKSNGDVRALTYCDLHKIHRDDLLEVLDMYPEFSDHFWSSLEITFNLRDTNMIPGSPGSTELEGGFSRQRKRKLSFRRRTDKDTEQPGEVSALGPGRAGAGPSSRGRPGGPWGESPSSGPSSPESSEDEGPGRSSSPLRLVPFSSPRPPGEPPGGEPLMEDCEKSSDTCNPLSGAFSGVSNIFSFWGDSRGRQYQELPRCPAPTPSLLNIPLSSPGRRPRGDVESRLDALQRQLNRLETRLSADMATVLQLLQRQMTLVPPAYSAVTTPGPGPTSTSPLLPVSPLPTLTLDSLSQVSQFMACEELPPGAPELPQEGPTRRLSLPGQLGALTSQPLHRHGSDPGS
# [19] = Protein binding in human plasma; format: ADME, cell-free; settings: read-out: PPB (converted)
# [20] = Protein binding in rat plasma; format: ADME, cell-free; settings: read-out: PPB (converted)
# T1 sequence (O43193 whole entry): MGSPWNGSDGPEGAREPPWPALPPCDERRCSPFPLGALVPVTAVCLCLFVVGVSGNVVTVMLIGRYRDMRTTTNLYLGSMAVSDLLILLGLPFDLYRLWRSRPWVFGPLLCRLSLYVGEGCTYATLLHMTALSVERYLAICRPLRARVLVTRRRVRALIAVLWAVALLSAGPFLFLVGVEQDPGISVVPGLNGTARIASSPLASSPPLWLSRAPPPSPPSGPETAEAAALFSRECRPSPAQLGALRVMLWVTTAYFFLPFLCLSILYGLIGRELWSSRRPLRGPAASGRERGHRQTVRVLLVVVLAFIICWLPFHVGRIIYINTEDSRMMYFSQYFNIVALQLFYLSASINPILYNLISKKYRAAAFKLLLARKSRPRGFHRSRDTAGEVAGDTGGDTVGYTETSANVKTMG
smiles,measurement,setting,value
C[C@@H]1CN(Cc2ccc(CC(=O)N3CCC(Nc4ccc(F)cc4)CC3)cc2)C[C@H](C)N1,Intrinsic activity,Motilin receptor [1],0.9
same,IC50,Cytochrome P450 3A4 [2],41 µM
same,IC50,Cytochrome P450 3A4 [3],59 µM
same,Activity,Cytochrome P450 3A4 [4],2.7
same,EC50,Motilin receptor [5],39.8 nM
C[C@H]1CN(Cc2ccc(CCC(=O)N3CCC(Nc4ccc(F)cc4)CC3)cc2)CCN1,Intrinsic activity,Motilin receptor [1],1.2
same,EC50,Motilin receptor [5],63.1 nM
CCCC[C@H](NC(=O)[C@H](CCCNC(=N)N)NC(=O)[C@H](CCC(N)=O)NC(=O)[C@H](CC(C)C)NC(=O)[C@H](CCC(=O)O)NC(=O)CNC(=O)[C@H](Cc1ccc(O)cc1)NC(=O)[C@@H](NC(=O)[C@H](Cc1ccccc1)NC(=O)[C@@H](NC(=O)[C@@H]1CCCN1C(=O)[C@@H](NC(=O)[C@@H](N)Cc1ccccc1)C(C)C)[C@@H](C)CC)[C@@H](C)O)C(=O)N[C@@H](CCC(N)=O)C(=O)N[C@@H](CCC(=O)O)C(=O)N[C@@H](CCCCN)C(=O)N[C@@H](CCC(=O)O)C(=O)N[C@@H](CCCNC(=N)N)C(=O)N[C@@H](CC(N)=O)C(=O)N[C@@H](CCCCN)C(=O)NCC(=O)N[C@@H](CCC(N)=O)C(=O)O,Activity,Stomach [6],740%
same,Activity,Stomach [7],721%
same,half-life at 0.3 µM,[8],11.4 min
C[C@H]1CN(Cc2ccc(CC(=O)N3CCC(Nc4cccc(F)c4)CC3)cc2)CCN1.Cl,solubility,[9],> 1 µg/mL
C[C@H]1CN(Cc2ccc(CC(=O)N3CCC(Nc4cccc(F)c4)CC3)cc2)CCN1 [CAMICINAL],Activity,Cytochrome P450 3A4 [4],1.4
same,Activity,Stomach [10],248%
same,Activity,Stomach [11],108%
same,Activity,Stomach [6],53%
same,Cmax,[12],400 nM
same,Tmax,[13],120 min
same,AUC,Rattus norvegicus,12 kg·min/L
same,half-life at 3 µM,[14],46.9 min
same,EC50,Motilin receptor [5],12.6 nM
same,bioavailability,[15],48%
same,bioavailability,[16],51%
same,IC50,Cytochrome P450 1A2,> 100 µM
same,IC50,Cytochrome P450 2C9,> 100 µM
same,IC50,Cytochrome P450 2C19,> 100 µM
same,IC50,Cytochrome P450 2D6,34 µM
same,EC50,[17],> 1 µM
same,IC50,[18],15.8 µM
same,fraction unbound,[19],0.17
same,fraction unbound,[20],0.37
C[C@H]1CN(Cc2ccc(CC(=O)N3CCC(Nc4cccc(F)c4)CC3)cc2)CCN1,Intrinsic activity,Motilin receptor [1],0.9
C[C@@H]1CN(Cc2ccc(-c3cccnc3C(=O)N3CCC(Nc4ccc(F)cc4)CC3)cc2)C[C@H](C)N1.Cl,solubility,[9],≥ 1 µg/mL
CC[C@H](C)[C@H](NC(=O)[C@@H]1CCCN1C(=O)[C@@H](NC(=O)[C@@H](N)Cc1ccccc1)C(C)C)C(=O)N[C@@H](Cc1ccccc1)C(=O)N[C@H](C(=O)N[C@@H](Cc1ccc(O)cc1)C(=O)NCC(=O)N[C@@H](CCC(=O)O)C(=O)N[C@@H](CC(C)C)C(=O)N[C@@H](CCC(N)=O)C(=O)N[C@@H](CCCNC(=N)N)C(=O)N[C@@H](CCSC)C(=O)N[C@@H](CCC(N)=O)C(=O)N[C@@H](CCC(=O)O)C(=O)N[C@@H](CCCCN)C(=O)N[C@@H](CCC(=O)O)C(=O)N[C@@H](CCCNC(=N)N)C(=O)N[C@@H](CC(N)=O)C(=O)N[C@@H](CCCCN)C(=O)NCC(=O)N[C@@H](CCC(N)=O)C(=O)O)[C@@H](C)O,Intrinsic activity,Motilin receptor [1],1
same,EC50,Motilin receptor [5],0.0398 nM
